Source: ChEMBL document CHEMBL1153571, “New imidazo[1,2-a]quinoxaline derivatives: synthesis and in vitro activity against human melanoma” (Eur J Med Chem, 2009)

tested on: A-375; test: Cytotoxicity against human A375 cells after 96 hrs by MTT assay; format: functional, cell-based; conditions: A-375, 96 h
In short: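 A375 human melanoma cells (ATCC) in RPMI-1640 with 10% heat-inactivated FBS, 2 mM L-glutamine, penicillin/streptomycin/amphotericin B, 37 °C, 5% CO2. Plated at 5000 cells/well, attached overnight. Compounds added in 1% DMSO/medium over a log dilution range and left for 96 h. MTT then added for 4 h at 37 °C. Formazan dissolved in isopropanol/1 M HCl (96/4), read at 570 nm. Survival expressed as % of vehicle control, IC50 taken from sigmoidal curves. At least three experiments in triplicate.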

In order of falling IC50:
1. CCOP(=O)(OCC)C(C)NC(=O)N(CCCl)N=O (configuration not stated) [FOTEMUSTINE]  173000 nM
2. CNc1nc2ccccc2n2c(-c3ccccc3OC)cnc12  122000 nM
3. CNc1nc2ccccc2n2c(-c3ccoc3)cnc12  74100 nM
4. CC(C)Cn1cnc2c(N)nc3ccccc3c21 [IMIQUIMOD]  70300 nM
5. CNc1nc2ccccc2n2c(-c3cccc([N+](=O)[O-])c3)cnc12  40000 nM
6. CNc1nc2ccccc2n2c(-c3cccc(C#N)c3)cnc12  27000 nM
7. CNc1nc2ccccc2n2c(-c3cccc(F)c3)cnc12  24900 nM
8. CNc1nc2ccccc2n2c(-c3cccc(C(=O)O)c3)cnc12  3470 nM
9. CNc1nc2ccccc2n2c(-c3ccccc3)cnc12  2190 nM
10. CNc1nc2ccccc2n2c(-c3cccc(Cl)c3)cnc12  1780 nM
11. CNc1nc2ccccc2n2c(CCc3ccccc3)cnc12  1570 nM
12. CNc1nc2ccccc2n2c(-c3cccc(C(F)(F)F)c3)cnc12  1280 nM
13. CNc1nc2ccccc2n2c(-c3cccc(Br)c3)cnc12  650 nM
14. CNc1nc2ccccc2n2c(-c3cccc(O)c3)cnc12  560 nM
15. CNc1nc2ccccc2n2c(-c3ccc(OC)cc3)cnc12  370 nM
16. CCOc1cccc(-c2cnc3c(NC)nc4ccccc4n23)c1  300 nM
17. CNc1nc2ccccc2n2c(-c3cccc(OC)c3)cnc12  200 nM
